Laboratory results: ChEMBL document CHEMBL1124574, “Lipophilic analogues of sparsomycin as strong inhibitors of protein synthesis and tumor growth: a structure-activity relationship study” (J Med Chem, 1989)
Converted amounts (≈) assume the structure as drawn. The source made the active and inactive calls. The rule behind the calls is not given here.

Columns and labels:
[1] = test system: L1210; test: In Vivo evaluation for the acute toxicity by L1210 clonogenic assay; format: functional, Mus musculus
[2] = lipophilicity parameter (Rm) was determined; conditions: RP-8 HPTLC, 60% methanol/water
[3] = test system: Escherichia coli; test: In vitro inhibition of cell growth in Escherichia coli MRE600; format: functional; conditions: read-out: ED50 (the source's name)
[4] = test system: Saccharomyces cerevisiae; test: In vitro inhibition of polyuridylic acid dependent polyphenylalanine synthesis using ribosomes from Saccharomyces cerevisiae; format: functional; conditions: read-out: ED50 (the source's name)
[5] = In Vivo evaluation for the acute toxicity in mice; conditions: mouse
[6] = test system: T-24; test: In vitro inhibition of cell growth in T24 bladder carcinoma cell line; format: functional; conditions: Homo sapiens, read-out: ID50 (the source's name)
[7] = test system: L1210; test: In vitro inhibition of cell growth in L1210 murine leukemia cells; format: functional; conditions: Mus musculus, read-out: ID50 (the source's name)
[8] = test system: Escherichia coli; test: In vitro inhibition of Puromycin reaction in the ribosomes from Escherichia coli; format: functional; conditions: read-out: ED50 (the source's name)
[9] = test system: Escherichia coli; test: In vitro inhibition of polyuridylic acid dependent polyphenylalanine synthesis using ribosomes from Escherichia coli; format: functional; conditions: read-out: ED50 (the source's name)
[10] = (§1) Kinetic constant was determined
[11] = Water solubility was determined
[12] = Partition coefficient (logP); conditions: octanol/water
[13] = test system: Escherichia coli; test: In vitro inhibition of modified fragment reaction using ribosomes from Escherichia coli; format: functional; conditions: read-out: ED50 (the source's name)
[14] = test system: WiDr; test: In vitro inhibition of cell growth in Human WiDr colon carcinoma cell line; format: functional; conditions: read-out: ID50 (the source's name)
[15] = test system: Saccharomyces cerevisiae; test: In vitro inhibition of modified fragment reaction using ribosomes from Saccharomyces cerevisiae; format: functional; conditions: read-out: ED50 (the source's name)
[16] = as §1; format: ADME
[17] = test system: Escherichia coli; test: In vitro inhibition of cell growth in Escherichia coli; format: functional; conditions: read-out: ED50 (the source's name)
[18] = lipophilicity parameter(Rm) was determined; format: physicochemical; conditions: RP-8 HPTLC, 60% methanol/water
Method in brief: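 Rf measured by reversed-phase RP-8 HPTLC, eluent 60% methanol/water; Rm computed as log(1/Rf − 1).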

[19] = test system: Escherichia coli; test: In vitro inhibition of modified fragment reaction using ribosomes from Escherichia coli; Inactive at 100 uM; format: functional
Method in brief: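 Peptidyl transferase assayed by the fragment-reaction protocol, but with intact N-acetyl-Phe-tRNA as substrate in place of its terminal pentanucleotide; ribosomes from the organism named in the line; 50% inhibitory value derived.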

[20] = test system: Saccharomyces cerevisiae; test: In vitro inhibition of polyuridylic acid dependent polyphenylalanine synthesis using ribosomes from Saccharomyces cerevisiae; Inactive at 100 uM; format: functional
[21] = test system: WiDr; test: In vitro inhibition of cell growth in Human WiDr colon carcinoma cell line; NT means not tested; format: functional; conditions: read-out: ID50 (the source's name)
Method in brief: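 Human tumor cell line cytotoxicity measured by the automated PIT method (propidium iodide, ink, Triton X-100); ID50 calculated.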

| EC50 [9] [µM] | Compound | T/C [1] [%] | Rm [2] | EC50 [3] [µM] | EC50 [4] [µM] | LD50 [5] [mg/kg] | IC50 [6] [µM] | IC50 [7] [µM] | EC50 [8] [µM] | log k0 [10] | solubility [11] [mg/mL] | logP [12] | EC50 [13] [µM] | IC50 [14] [µM] | EC50 [15] [µM] | EC50 [17] [µM] | other results |
| --- | --- | --- | --- | --- | --- | --- | --- | --- | --- | --- | --- | --- | --- | --- | --- | --- | --- |
| 140 | CCC[S+]([O-])C[C@H](CO)NC(=O)/C=C/c1c(C)nc(O)nc1O (stereo not given in full) |  |  | 36 | 42 |  |  | 0.75 | 0.23 |  |  |  | 4.5 |  | 6.2 |  |  |
| 86 | Cc1nc(O)nc(O)c1/C=C/C(=O)N[C@@H](C)C[S+]([O-])CCl (stereo not given in full) |  |  |  |  |  |  | 0.15 |  |  |  |  |  |  |  | 7.5 | ED50 [19]: inactive; ED50 [20]: inactive |
| 1.8 | CCCCCCCCCC[S+]([O-])C[C@H](CO)NC(=O)/C=C/c1c(C)nc(O)nc1O (stereo not given in full) |  |  |  | 0.2 |  |  | 0.14 | 0.08 |  |  |  | 5000 |  | 700 | 3 |  |
| 8.5 | CCCCCCCCSC[S+]([O-])C[C@H](C)NC(=O)/C=C/c1c(C)nc(O)nc1O (stereo not given in full) |  | 1.151 |  | 1.4 |  | 0.14 | 0.03 | 0.46 |  | 0.015 (≈ 33.8 µM) | > 2.42 | 46 | 0.28 | 60 | 15 | Log Ko [16]: 3.533 |
| 3 | CCCSC[S+]([O-])C[C@H](CO)NC(=O)/C=C/c1c(C)nc(O)nc1O (stereo not given in full) |  |  | 5 | 7 |  | 0.65 | 0.14 | 0.08 | 0.117 | 1.5 (≈ 3850 µM) | -0.665 | 5.5 | 0.89 | 7.5 |  | Rm [18]: -0.261 |
| 34 | CC(=O)NCCSC[S+]([O-])C[C@H](CO)NC(=O)/C=C/c1c(C)nc(O)nc1O (stereo not given in full) |  |  | 100 | 32 |  |  | 1.9 | 1 |  |  |  | 60 |  | 56 |  |  |
| 6.6 | Cc1nc(O)nc(O)c1/C=C/C(=O)N[C@@H](CO)C[S+]([O-])CSC1CCCCC1 (stereo not given in full) |  |  | 7.5 | 5.1 |  |  | 0.6 | 0.04 |  |  |  | 5.2 |  | 12 |  |  |

Continued, compound first:

| Compound | EC50 [9] [µM] | T/C [1] [%] | Rm [2] | EC50 [3] [µM] | EC50 [4] [µM] | LD50 [5] [mg/kg] | IC50 [6] [µM] | IC50 [7] [µM] | EC50 [8] [µM] | log k0 [10] | solubility [11] [mg/mL] | logP [12] | EC50 [13] [µM] | IC50 [14] [µM] | EC50 [15] [µM] | EC50 [17] [µM] | other results |
| --- | --- | --- | --- | --- | --- | --- | --- | --- | --- | --- | --- | --- | --- | --- | --- | --- | --- |
| CCCCCSC[S+]([O-])C[C@H](CO)NC(=O)/C=C/c1c(C)nc(O)nc1O (stereo not given in full) | 1 | 386 | 0.16 | 1 | 0.17 | 4.7 | 0.28 | 0.06 | 0.03 | 1.168 | 0.28 (≈ 671 µM) | 0.6 | 2.6 | 0.4 | 2.7 |  |  |
| CCCCCCC[S+]([O-])C[C@H](CO)NC(=O)/C=C/c1c(C)nc(O)nc1O (stereo not given in full) | 0.48 | 330 | 0.56 |  | 0.1 | 6.1 | 0.16 | 0.15 | 0.04 |  | 0.22 (≈ 551 µM) | 1.02 | 9 | 0.28 | 5.8 | 1.4 | Log Ko [16]: 1.771 |
| CSC[S+]([O-])C[C@H](CO)NC(=O)/C=C/c1c(C)[nH]c(=O)[nH]c1=O (stereo not given in full) | 8.5 | 117 |  | 11 | 5.2 | 0.26 | 0.91 | 0.48 | 0.1 | -0.676 | 3.8 (≈ 10500 µM) | -1.71 | 3.2 | 0.92 | 2.8 |  | Rm [18]: -0.638 |
| CCCCSC[S+]([O-])C[C@H](CO)NC(=O)/C=C/c1c(C)nc(O)nc1O (stereo not given in full) | 1.8 | 156 | -0.028 | 3 | 1 | 2.33 | 0.23 | 0.1 | 0.06 | 0.777 | 0.57 (≈ 1410 µM) | 0.143 | 5.1 | 0.31 | 4.8 |  |  |
| CSC[S+]([O-])C[C@H](C)NC(=O)/C=C/c1c(C)nc(O)nc1O (stereo not given in full) | 14.6 | 216 | -0.404 | 5.6 | 50 | 2.33 | 0.44 | 0.07 | 0.25 | -0.209 | 18 (≈ 52100 µM) | -0.699 | 18 |  | 39 |  | IC50 [21]: 0.58 µM |
| CCC[S+]([O-])C[C@H](C)NC(=O)/C=C/c1c(C)nc(O)nc1O (stereo not given in full) | 80 |  |  | 9.5 | 200 |  |  | 0.45 | 0.38 |  |  |  |  |  |  |  |  |
| CCCCCCCCSC[S+]([O-])C[C@H](CO)NC(=O)/C=C/c1c(C)nc(O)nc1O (stereo not given in full) | 1.6 | 151 | 0.895 |  | 1.3 | 29.5 | 0.06 | 0.1 | 0.25 |  | 0.013 (≈ 28.3 µM) | > 2.42 | 60 | 0.22 | 300 | 4.4 | Log Ko [16]: 3.333 |
| Cc1nc(O)nc(O)c1/C=C/C(=O)N[C@@H](CO)C[S+]([O-])CSC(C)(C)C (stereo not given in full) | 31 |  |  |  | 900 |  |  |  | 0.31 |  |  |  | 27.5 |  | 100 |  |  |
| CCCCCC[S+]([O-])C[C@H](CO)NC(=O)/C=C/c1c(C)nc(O)nc1O (stereo not given in full) | 0.75 | 135 | 0.235 |  | 0.14 | 1.6 | 0.35 | 0.14 | 0.18 |  | 0.89 (≈ 2310 µM) | 0.41 | 7.5 | 0.39 | 5 | 3 | Log Ko [16]: 1.111 |
| Cc1nc(O)nc(O)c1/C=C/C(=O)N[C@@H](CO)C[S@@+]([O-])CCl |  |  |  |  |  |  |  |  |  |  |  |  |  |  |  | 20 |  |
| CCCCSC[S+]([O-])C[C@H](C)NC(=O)/C=C/c1c(C)nc(O)nc1O (stereo not given in full) | 3 | 164 | 0.218 | 2.5 | 1.9 | 16.5 | 0.09 | 0.05 | 0.05 | 1.29 | 0.94 (≈ 2430 µM) | 0.819 | 12.1 | 0.16 | 15 |  |  |
